From PubChem
A selection: hits, their analogues and other compounds. The true share with any hit is near 3.6%.
FGF22 binding: binders of human FGF22 protein, primary screen, FGF22 synaptogenesis inhibitor project, biophysical, thermal shift, single point; recombinant FGF22 thermal shift, SYPRO orange fluorescence; percent of sucrose octasulfate shift, DMSO zero; Fibroblast growth factor 22 (Homo sapiens), Q9HCT0; hit rate 1.5% among 340,000; activity (Tm shift, normalised), % at 9.99 µM; AID 651658, 2012;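 active = mean Tm shift, scaled 0 neutral to 100 positive control, at about 1.3% or above, every replicate too, limit read from the data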
Target sequence (Q9HCT0 whole entry, looked up): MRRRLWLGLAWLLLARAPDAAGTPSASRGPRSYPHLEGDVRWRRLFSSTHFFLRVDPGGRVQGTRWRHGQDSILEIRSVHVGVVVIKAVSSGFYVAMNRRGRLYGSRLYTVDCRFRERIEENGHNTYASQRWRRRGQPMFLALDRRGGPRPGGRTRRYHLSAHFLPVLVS
ZTA counter: blocks Epstein-Barr virus ZTA, an EBNA-1 counter-screen | P03206 | ZTA-DNA binding, fluorescence polarization | inhibition, % at 11 µM | hit rate 0.15% among 320,000; in the data active = inhibition above about 33%
Target sequence (P03206 whole entry, looked up): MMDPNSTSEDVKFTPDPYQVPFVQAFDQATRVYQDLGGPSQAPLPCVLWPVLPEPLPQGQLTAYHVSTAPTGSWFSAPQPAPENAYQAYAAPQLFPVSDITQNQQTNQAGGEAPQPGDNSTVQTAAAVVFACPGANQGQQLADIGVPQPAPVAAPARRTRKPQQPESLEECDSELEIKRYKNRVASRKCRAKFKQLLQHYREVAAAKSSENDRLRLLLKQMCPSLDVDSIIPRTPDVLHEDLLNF
EBNA-1 inh: EBNA-1 DNA-binding inhibitors, primary screen, biochemical, fluorescence polarization; inhibition, % at 14.8 µM; hit rate 0.34% among 300,000; AID 1950, 2009; in the data active = inhibition above about 28%
NS3 helicase inh: inhibitors of HCV NS3 helicase, primary screen, biochemical, Cy5 molecular beacon fluorescence. Hepatitis C virus NS3 helicase. NS3 helicase DNA unwinding. inhibition, % at 10.9 µM. hit rate 0.56% among 290,000;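 active = inhibition above the mean of all tested compounds plus 3 SD, set per campaign, cut at about 35% in these data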;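 note: 0% = DMSO wells and 100% = thioflavine S control wells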
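System: NS3 helicase fragment of HCV / Schedule: 1 h at 25 °C / Control set: DMSO alone as 0% and 110 µM thioflavine S as 100% / Reagent: Cy5/quencher beacon DNA duplex and ATP to start / Technique: Cy5 fluorescence / Replication: singlicate / Evaluation: % inhibition of end-to-start signal ratio versus controls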
DNA FID counter-1: compounds displacing fluorescent DNA intercalator, primary screen, artefact control for HCV NS3 helicase inhibitor project, biochemical, FID fluorescence | DNA fluorescent intercalator displacement | inhibition, % at 7.9 µM | hit rate 0.17% among 290,000;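 note: 0% = vehicle and 100% = reference compound; higher means more ethidium bromide displaced from hairpin DNA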
NR3A LBD binder: binders of NR3A ligand-binding domain, primary screen, biophysical, differential scanning fluorimetry, uHTS; Glutamate receptor ionotropic, NMDA 3A (GRIN3A) ligand-binding domain; NR3A LBD differential scanning fluorimetry, Tm shift; 0% = protein alone, 100% = glycine-bound protein; Tm shift relative to glycine control, % at 25 µM; hit rate 2.5% among 340,000; AID 1259313, 2017;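 active = melting temperature shift of at least 10% of the positive control shift, at one fixed dose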
NS3 hel confirm: HCV NS3 helicase inhibitors, retest, confirmation, biochemical, Cy5 molecular beacon fluorescence, triplicate | AID 1943, 2009 | hit rate 31% among 1,600 | inhibition, % at 10.9 µM | NS3 helicase DNA unwinding | shares compounds with NS3 helicase inh;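 active = inhibition above the mean of all tested compounds plus 3 SD, cutoff set per campaign, cut at about 36% in these data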
DNA FID counter-2: compounds displacing fluorescent DNA intercalator, artefact control for HCV NS3 helicase inhibitor project, biochemical, FID fluorescence, triplicate; shares compounds with NS3 helicase inh; DNA fluorescent intercalator displacement; inhibition, % at 7.9 µM; hit rate 4% among 1,600; AID 1945, 2009;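 note: 0% = vehicle and 100% = reference compound; higher means more displacement of ethidium bromide from the DNA hairpin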
DNA FID DR: compounds displacing fluorescent intercalator from DNA, dose response, counter-screen for HCV NS3 helicase inhibitor project, biochemical, fluorescence; shares compounds with NS3 helicase inh; fluorescent intercalator displacement from DNA; IC50, µM; 120 tested, under 10 active; AID 2172, 2009; call rule not given here
* marks the source's active call; other numbers are inactive results; . = no result given; + = active, no number. Cut-off read from the data, not from the text of the source, unless noted: active = inhibition above about 37%; inactive = the rest.

SMILES	FGF22 binding	ZTA counter	EBNA-1 inh	NS3 helicase inh	DNA FID counter-1	NR3A LBD binder	NS3 hel confirm	DNA FID counter-2	others
Cc1ccc(-n2c(C)cc(-c3csc(N)n3)c2C)cc1	.	-7.5	-3.4	83.0*	-18.8	-3.7	8.4	22.5
COc1ccc(C(C)=O)cc1CSc1nc2cc(C(=O)O)ccc2c(=O)n1Cc1ccccc1	0.0	6.9	-0.8	17.4	-27.4	1.4	.	.
C[C@H]1CCCCO[C@H](CN(C)C(=O)Nc2cccc3ccccc23)[C@@H](C)CN([C@@H](C)CO)C(=O)c2cc(NC(=O)c3ccncc3)ccc2O1	-0.4	.	.	.	.	.	.	.
O=C1OC(c2ccc(Br)cc2)=N/C1=C\c1ccco1	0.2	0.6	-6.5	46.8*	-24.7	-0.8	-5.6	15.8
Cc1c(C#N)c(O)[nH]c(=O)c1N=Nc1ccc(S(N)(=O)=O)cc1	-0.1	9.2	-8.5	56.6*	-0.1	-13.0	-15.4	11.7
O=C(N/N=C/C=C/c1ccco1)/C(=C/c1ccccc1)NC(=O)c1ccccc1	-0.1	5.6	10.6	36.5*	-7.2	3.5	53.9*	6.1
Nc1cc([N+](=O)[O-])ccc1O	-0.2	0.9	-5.5	44.2*	-7.3	-0.3	2.2	17.3
C[C@H](NC(=O)C[C@H]1CC[C@@H](NC(=O)Nc2ccc3c(c2)OCO3)[C@@H](CO)O1)c1ccccc1	-0.1	.	.	.	.	.	.	.
Oc1ccc(/C=N/N(c2ccccc2)c2ccccc2)cc1O	-0.9	0.5	-6.6	-6.0	-4.0	1.5	.	.
O=C(NN=C1CCN(Cc2ccccc2)CC1)c1cc2ccccc2cc1O	0.0	6.7	13.9	39.2*	-10.3	-2.8	28.8	-11.8
Nc1nonc1-n1nnc(C(=O)N/N=C/c2cccc(Cl)c2)c1CSc1ccccc1	-0.3	-5.3	11.1	1.3	-4.0	6.0	.	.
CCOc1ccc(C(=O)NCCN(C)C)cc1	.	-7.9	-5.8	-0.4	-5.0	0.6	.	.
CSc1ccccc1C(=O)N1CCN(c2cccc(Cl)c2)CC1	43.4*	-2.8	-3.2	3.4	-28.0	0.6	.	.
O=C(Nc1nc(-c2ccco2)c(-c2ccco2)s1)C1CC(=O)N(c2ccc3c(c2)OCCO3)C1 (configuration not stated)	.	-0.6	11.9	39.8*	-13.0	-5.0	72.2*	27.9	DNA FID DR=>79.4
CCc1ccc(NC(=O)Cc2c(C(=O)O)n(C)c3ccccc23)cc1	.	17.6	-3.3	37.0*	-33.6	-20.1	51.6*	-25.3
C[C@H](CO)N1C[C@H](C)[C@H](CN(C)Cc2ccc(C(=O)O)cc2)OCCCC[C@H](C)Oc2ccc(NC(=O)Nc3ccccc3)cc2C1=O	0.3	.	.	.	.	.	.	.
CC(C)(C)NC(=O)NC(=O)CSc1cccc(C(F)(F)F)c1	0.1	13.2	3.8	36.7*	-21.6	-0.6	-9.7	7.0
CCOc1ccc(NCc2cc3cc(OC)ccc3[nH]c2=O)cc1	-0.2	-18.3	-9.5	43.2*	-10.8	-0.9	12.0	-6.3
C[C@@H]1CN([C@H](C)CO)C(=O)c2cc(-c3cncnc3)cnc2O[C@@H]1CN(C)C(=O)c1ccccc1F	-0.1	.	.	.	.	.	.	.
Fc1nc(F)c(F)c(NCCCNc2c(F)c(F)nc(F)c2F)c1F	-0.1	-4.0	10.7	52.4*	5.9	3.3	-8.2	16.3
COc1cc2c(cc1NC(=O)C(C)N1CCN(S(=O)(=O)c3ccc(C)c(C)c3)CC1)oc1ccccc12 (configuration not stated)	.	-8.8	-4.3	-1.4	0.1	-7.1	.	.
